The results in this text go back to ChEMBL document CHEMBL2434962, “Benzohydroxamic acids as potent and selective anti-HCV agents” (Bioorg Med Chem Lett, 2013).

As a reminder, the CC50 is the concentration at which the toxic effect on the cells reaches its halfway point. A lower CC50 goes with harm at low concentration. As a reminder, the EC50 is the concentration needed to bring the measured effect to its halfway point.

Active and inactive are the calls of the source. The rule behind the calls is not given here.

Data set [1] in a line: Cytotoxicity against human HuH7 cells expressing luc/neo after 72 hrs by MTT assay. It counts as cell-based, Huh-7. For orientation: Formazan colour is commonly taken as a measure of viable cells.
The next data set deals with Hepatitis C virus. As to the kind of experiment: Antiviral activity against HCV in human Huh-luc/neo7 cells after 72 hrs by luciferase reporter gene assay. It counts as functional, organism-based, Hepacivirus hominis. In outline:
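Huh7 cells persistently carrying full-genome HCV replicon treated with compound (e.g., 0, 1, 5, 25, 125 µM) for 72 h; replicon translation/replication read as firefly luciferase activity; EC50 from dose-response.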
Background: In a reporter assay the amount or activity of a reporter protein is the signal.

Data set [2] in a line: Selectivity index, ratio of CC50 for human Huh-luc/neo7 cells to EC50 for HCV.
Data set [3] has as its system RD. The data set is described as follows: Cytotoxicity against human RD cells assessed as cell density incubated at 125 uM for 72 hrs and at 250 uM for 7 hrs by light transmission spectroscopy relative to vehicle-treated control. It counts as cell-based. In outline: (§1)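 RD cells incubated 72 h at 125 µM, then 7 h more at 250 µM (time of PV reproduction cycle); monolayer density by light transmission imaging and nuclear morphology by fluorescence microscopy after Hoechst 33342 DNA staining, compared with untreated controls.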

The subject of data set [4] is Enterovirus C. As to the kind of experiment: Antiviral activity against poliovirus infected in human RD cells assessed as destruction of RD cell monolayer pretreated at 125 uM for 72 hrs followed by viral infection and compound treatment at 250 uM for 7 hrs by light microscopy. The format is functional, cell-based. In outline: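 RD cells were pretreated with compound for 72 h at 125, then infected with poliovirus at an MOI of ~20 or ~600 PFU/cell and incubated at 250 for 7 h. The integrity of the cell monolayer was examined by light microscopy right after infection or at 7 h.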

Data set [5] has as its system Enterovirus C. The data set is described as follows: Antiviral activity against poliovirus infected in human RD cells assessed as nuclear alteration pretreated at 125 uM for 72 hrs followed by viral infection and compound treatment at 250 uM for 7 hrs by Hoechst 33342 staining-based fluorescence microscopy. It counts as functional, cell-based. The method in brief: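 RD cells were pretreated with compound for 72 h at 125, then infected with poliovirus at an MOI of ~20 or ~600 PFU/cell and held at 250 for 7 h. Nuclear DNA was stained with Hoechst33342, and nuclear alterations were scored by fluorescence microscopy right after infection or at 7 h.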

Data set [6] deals with RD. The data set is described as follows: Cytotoxicity against human RD cells assessed as morphological changes incubated at 125 uM for 72 hrs and at 250 uM for 7 hrs by Hoechst 33342 staining-based fluorescence microscopy. The format is cell-based. The method in brief: as §1

In data set [1], `O=C(NO)c1ccc(Cl)cc1` displayed a CC50 at 72 h of 55 µM. In the data set with Hepatitis C virus, the EC50 was 3 µM. Further, in data set [2], the “Ratio CC50/EC50” value is given as 18.

The compound `Cc1ccc(C(=O)NO)c(Cl)c1` had a CC50 at 72 h in data set [1] of 140 µM. The EC50 in the data set on Hepatitis C virus stood at 1.5 µM. Moreover, the “Ratio CC50/EC50” value in data set [2] is 93.

Regarding `COc1ccc(C(=O)NO)cc1`, the CC50 at 72 h in data set [1] came to 180 µM. This compound also came in with an EC50 in the data set with Hepatitis C virus of 12 µM. In addition, the “Ratio CC50/EC50” value in data set [2] is recorded as 15.

The compound `O=C(NO)c1cccc(Cl)c1` returned a CC50 at 72 h in data set [1] of 120 µM. In the data set on Hepatitis C virus, the midpoint of the response, the EC50, lay at 10 µM. The “Ratio CC50/EC50” value in data set [2] turned out to be 12.

As for `N/C(=N\O)c1ccccc1O`, the half-maximal cytotoxic concentration (CC50) at 72 h in data set [1] stood at 500 µM. The compound further had an EC50 with Hepatitis C virus of 140 µM.

With `O=C(NO)c1ccc(Cl)cc1Cl`, the CC50 at 72 h in data set [1] turned out to be 140 µM. In addition, in the data set on Hepatitis C virus, the EC50 turned out to be 0.8 µM. The “Ratio CC50/EC50” value in data set [2] is recorded as 175.

`O=C(NO)c1cc([N+](=O)[O-])ccc1O` displayed a CC50 at 72 h in data set [1] greater than 1000 µM. The compound further registered an EC50 with Hepatitis C virus of 160 µM. Further, the “Ratio CC50/EC50” value in data set [2] was greater than 6.

In turn, `COc1ccccc1/C(N)=N/O` came in with a CC50 at 72 h in data set [1] greater than 800 µM. This compound returned an EC50 in the data set on Hepatitis C virus greater than 300 µM.

As for `CN(O)C(=O)c1ccccc1O`, in data set [1], the 50% cytotoxic concentration (CC50) at 72 h was greater than 800 µM. The compound also returned an EC50 in the data set with Hepatitis C virus greater than 300 µM. For the same compound, the Activity result with RD [3] and in the data set on RD [6] was “Non-toxic” each time. The outcome in the data set with Enterovirus C [4] and with Enterovirus C [5] was inactive.

For the compound `COc1cc(C)ccc1C(=O)NO`, in data set [1], the CC50 at 72 h amounted to 900 µM. This compound also gave an EC50 in the data set on Hepatitis C virus of 15 µM. In addition, the “Ratio CC50/EC50” value in data set [2] was 60.

As for `COc1ccc([N+](=O)[O-])cc1C(=O)NO`, the half-maximal cytotoxic concentration (CC50) at 72 h in data set [1] was 350 µM. This compound also registered an EC50 in the data set with Hepatitis C virus of 3 µM. Also, in data set [2], the “Ratio CC50/EC50” value is recorded as 120.

The compound `Cc1ccccc1C(=O)NO` had a CC50 at 72 h in data set [1] of 650 µM. The EC50 in the data set on Hepatitis C virus worked out at 85 µM. The “Ratio CC50/EC50” value in data set [2] came out at 8.

`O=C(NO)c1cccc([N+](=O)[O-])c1` gave a CC50 at 72 h in data set [1] of 160 µM. In addition, the midpoint of the response in the data set with Hepatitis C virus, the EC50, lay at 5 µM. In addition, the “Ratio CC50/EC50” value in data set [2] was 32.

In data set [1], `Cc1cccc(C(=O)NO)c1` came in with a CC50 at 72 h of 340 µM. For the same compound, in the data set with Hepatitis C virus, the EC50 turned out to be 20 µM. Also, the “Ratio CC50/EC50” value in data set [2] was 17.

In the case of `CCCCOc1ccccc1C(=O)NO`, in data set [1], it took 380 µM to reach half-maximal cytotoxicity (CC50 at 72 h). In the data set on Hepatitis C virus, this compound showed an EC50 of 10 µM. Besides, in data set [2], the “Ratio CC50/EC50” value stood at 38.

Compound `NC(=O)c1ccccc1O` [SALICYLAMIDE] came in with a CC50 at 72 h in data set [1] greater than 800 µM. Further, the EC50 with Hepatitis C virus was greater than 300 µM.

On to `NC(=NO)c1ccccc1` [BENZAMIDOXIME], for which the CC50 at 72 h in data set [1] was greater than 800 µM. The compound further came in with an EC50 with Hepatitis C virus of 270 µM.

On to `O=C(NO)c1ccc(Br)cc1`, for which half-maximal cytotoxicity in data set [1] (CC50 at 72 h) was put at 25 µM. In the data set with Hepatitis C virus, this compound registered an EC50 of 2 µM. In addition, the “Ratio CC50/EC50” value in data set [2] was 13.

In the case of `COCc1ccccc1C(=O)NO`, in data set [1], the CC50 at 72 h is greater than 1000 µM. In the data set on Hepatitis C virus, this compound returned an EC50 of 170 µM. The “Ratio CC50/EC50” value in data set [2] is on record as greater than 6.

`Cc1cc(Br)ccc1C(=O)NO`: in data set [1], the CC50 at 72 h was found to be 120 µM. This compound gave an EC50 in the data set on Hepatitis C virus of 0.5 µM. Further, the “Ratio CC50/EC50” value in data set [2] amounted to 240.

On to `COc1ccc(C)cc1C(=O)NO`, for which the CC50 at 72 h in data set [1] came out at 800 µM. In the data set with Hepatitis C virus, the EC50 was found to be 10 µM. Moreover, in data set [2], the “Ratio CC50/EC50” value was determined as 80.

The compound `CONC(=O)c1ccccc1OC` came in with a CC50 at 72 h in data set [1] greater than 800 µM. The EC50 with Hepatitis C virus is greater than 300 µM.

On to `O=C(NO)c1ccccc1OCCOc1ccccc1C(=O)NO`, for which the CC50 at 72 h in data set [1] was greater than 800 µM. Also, in the data set on Hepatitis C virus, it took 35 µM to reach a half-maximal effect (EC50). Besides, the “Ratio CC50/EC50” value in data set [2] is greater than 23.

In the case of `COc1cccc(OC)c1C(=O)NO`, in data set [1], the CC50 at 72 h was greater than 800 µM. The EC50 with Hepatitis C virus was determined as 50 µM. In addition, in data set [2], the “Ratio CC50/EC50” value is greater than 16.

As for `COc1cccc(C(=O)NO)c1`, the CC50 at 72 h in data set [1] was found to be 570 µM. Moreover, the response in the data set on Hepatitis C virus was half-maximal at 70 µM (EC50). The “Ratio CC50/EC50” value in data set [2] worked out at 8.

For the compound `CONC(=O)c1ccccc1O`, the CC50 at 72 h in data set [1] was greater than 800 µM. The same compound came in with an EC50 in the data set with Hepatitis C virus greater than 300 µM.

Compound `CONC(=O)c1ccccc1` had a CC50 at 72 h in data set [1] greater than 800 µM. The same compound came in with an EC50 in the data set with Hepatitis C virus greater than 300 µM.

`O=C(NO)c1ccccc1F` displayed a CC50 at 72 h in data set [1] of 300 µM. Moreover, in the data set with Hepatitis C virus, the response was half-maximal at 15 µM (EC50). Also, the “Ratio CC50/EC50” value in data set [2] is 20.

`O=C(NO)c1ccccc1Cl`: in data set [1], the CC50 at 72 h stood at 330 µM. The compound further had an EC50 with Hepatitis C virus of 2 µM. Besides, in data set [2], the “Ratio CC50/EC50” value came out at 165.

As for `COc1ccccc1C(=O)N(C)O`, the CC50 at 72 h in data set [1] was greater than 800 µM. The EC50 in the data set with Hepatitis C virus was greater than 300 µM.

On to `CN(O)C(=O)c1ccccc1`, for which, in data set [1], the CC50 at 72 h worked out at 400 µM. For the same compound, the midpoint of the response in the data set with Hepatitis C virus, the EC50, lay at 65 µM.

In the case of `O=C(NO)c1ccc([N+](=O)[O-])cc1`, the half-maximal cytotoxic concentration (CC50) at 72 h in data set [1] was found to be 70 µM. The compound also showed an EC50 in the data set on Hepatitis C virus of 3 µM. For the same compound, the “Ratio CC50/EC50” value in data set [2] was determined as 23.

On to `O=C(NO)c1ccccc1[N+](=O)[O-]`, for which, in data set [1], the CC50 at 72 h was determined as 55 µM. The EC50 in the data set with Hepatitis C virus amounted to 1 µM. Further, the “Ratio CC50/EC50” value in data set [2] is 55.

In data set [1], `COc1ccccc1C(N)=O` yielded a CC50 at 72 h greater than 800 µM. Also, in the data set on Hepatitis C virus, the concentration giving a half-maximal response (EC50) is greater than 300 µM.

As for `O=C(NO)c1cccc(Br)c1`, the CC50 at 72 h in data set [1] stood at 310 µM. The compound also came in with an EC50 in the data set on Hepatitis C virus of 12 µM. Further, the “Ratio CC50/EC50” value in data set [2] worked out at 26.

In data set [1], `Cc1ccc(C(=O)NO)cc1` returned a CC50 at 72 h of 110 µM. The compound also registered an EC50 in the data set with Hepatitis C virus of 8 µM. Also, the “Ratio CC50/EC50” value in data set [2] was 14.

`O=C(NO)c1ccccc1Br` showed a CC50 at 72 h in data set [1] of 270 µM. Moreover, the EC50 with Hepatitis C virus was 3 µM. The “Ratio CC50/EC50” value in data set [2] is 90.
